Results collected from several papers.
Cell line: HepG2
Effect on: cell growth or viability

SMILES	method	time	IC50
CC1=C(O)C(=O)C=C2C1=CC=C1[C@@]2(C)CC[C@@]2(C)[C@@H]3C[C@](C)(C(=O)OCCCOc4ccccc4)CC[C@]3(C)CC[C@]12C	MTT	48 h	3.04 µM
O=[N+]([O-])c1ccc(-c2csc(Nc3ccc4c(O)ncnc4c3)n2)cc1	MTT		6.87 µM
C[C@H]1[C@@H](O)O[C@@H]2O[C@@]3(C)CC[C@H]4[C@H](C)CC[C@@H]1[C@@]24OO3	CCK-8	48 h	> 50 µM
C=CCn1c(-c2ccc([N+](=O)[O-])cc2)nc2ccc(C)cc21	MTT		63.5 µM
Nc1nc(-c2ccc(NC(=O)c3ccc(Cl)c(Cl)c3)cc2F)c[nH]1	XTT	24 h	16.9 µM
COc1cc2ncnc(Nc3ccc(F)c(Cl)c3)c2cc1NC(=O)N/N=C/CN1CCCCC1	MTT	72 h	2.06 µM
Oc1c(Br)cc(Br)c2cccnc12	MTT	48 h	> 100 µM
O=[N+]([O-])c1cccc(-c2nc3ccccc3[nH]2)c1	MTT	48 h	39 µM
CC(C)(C)NC(=O)NNC(=O)c1ccc(Nc2nccc(-c3ccc(Cl)cc3)n2)cc1	MTT		4.48 µM
COc1ccnc(-c2cc(OC)ccn2)c1	MTT	48 h	> 50 µM
Cc1ccc2nc(-c3ccc(Cl)c(Cl)c3)[nH]c2c1	MTT	48 h	56.7 µM
O=C(NNC(=O)c1ccc(Nc2nccc(-c3ccccn3)n2)cc1)NC1CCCC1	MTT		> 40 µM
CC1=CC(C)(C)N(Cc2ccccc2)c2ccc(O)cc21	MTT	72 h	20 µM
O=[N+]([O-])c1ccc(Cn2cc(Cn3c4ccccc4c4nc5ccccc5nc43)nn2)cc1	MTT	24 h	> 100 µM
Cc1cc(=O)oc2ccc(-c3cc(-c4cccs4)nc(N)n3)c(O)c12	MTT	72 h	> 128 µg/mL
O=C(NNC(=O)c1ccc(Nc2nccc(-c3ccc(Cl)cc3)n2)cc1)NC1CCCCC1	MTT	24 h	13.1 µM
COc1ccc(Nc2nc(-n3nc(C)cc3C)nc(-n3nc(C)cc3C)n2)cc1	MTT	72 h	5.42 µM
CC1=C(O)C(=O)C=C2C1=CC=C1[C@@]2(C)CC[C@@]2(C)[C@@H]3C[C@](C)(C(=O)OCCCCCCCO)CC[C@]3(C)CC[C@]12C	MTT	48 h	7.21 µM
CC1(C)CC[C@]2(C(=O)O)CC[C@]3(C)C(=CC[C@@H]4[C@@]5(C)CC[C@H](O)C(C)(C)[C@@H]5CC[C@]43C)[C@@H]2C1	MTT	48 h	> 100 µM
C#Cc1cccc(Nc2ncnc3cc(OCCOC)c(OCCOC)cc23)c1	MTT		6.83 µM
Fc1cccc(Cl)c1-c1nc2ccccc2[nH]1	MTT	48 h	> 100 µM
COc1cc2ncnc(Nc3ccc(F)c(Cl)c3)c2cc1NC(=O)N/N=C/c1cccn1CCN1CCOCC1	MTT	72 h	0.03 µM
O=c1c(O)c(-c2ccc(O)c(O)c2)oc2cc(O)cc(O)c12	WST-1	48 h	10.1 µM
Nc1ccc(-c2csc(Nc3ccc4c(O)ncnc4c3)n2)cc1	MTT		15 µM
COc1ccc(-c2nc3ccc(C)cc3[nH]2)cc1O	MTT	48 h	59.8 µM

SMILES	method	time	IC50
COc1cc2c(Nc3ccc(NC(=O)c4ccccc4)cc3)ncnc2cc1OCCCN1CCOCC1	MTS	48 h	3.3 µM
CCN(CC)CCn1cccc1/C=N/NC(=O)Nc1cc2c(Nc3ccc(F)c(Cl)c3)ncnc2cc1O[C@H]1CCOC1	MTT	72 h	0.54 µM
CC1=C(O)C(=O)C=C2C1=CC=C1[C@@]2(C)CC[C@@]2(C)[C@@H]3C[C@](C)(C(=O)OCCCCCCO)CC[C@]3(C)CC[C@]12C	MTT	48 h	10.7 µM
COc1cc2ncnc(Nc3ccc(F)c(Cl)c3)c2cc1NC(=O)N/N=C/c1cccn1CCCN1CCCCC1	MTT	72 h	0.31 µM
Oc1ncnc2cc(Nc3nc(-c4ccc(Br)cc4)cs3)ccc12	MTT		9.85 µM
Cc1ccc2nc(-c3ccc([N+](=O)[O-])cc3)n(Cc3ccccc3)c2c1	MTT		6.74 µM
CCN(CC)CCCn1cccc1/C=N/NC(=O)Nc1cc2c(Nc3ccc(F)c(Cl)c3)ncnc2cc1OC	MTT	72 h	0.22 µM
COC(=O)CN=c1scc(-c2ccccc2)n1-c1ccccc1OC	MTT	72 h	22.7 µM
COCCCOC(=O)[C@]1(C)CC[C@]2(C)CC[C@]3(C)C4=CC=C5C(=CC(=O)C(O)=C5C)[C@]4(C)CC[C@@]3(C)[C@@H]2C1	MTT	48 h	0.94 µM
COc1cccc2c1C(=O)c1c(O)c3c(c(O)c1C2=O)C[C@@](O)(C(=O)CO)C[C@@H]3O[C@H]1C[C@H](N)[C@H](O)[C@H](C)O1	SRB		0.37 µM
OCc1ccc2c(c1C#Cc1ccc(O)cc1)C(c1ccc(O)cc1)(c1ccc(O)cc1)c1cc(O)ccc1-2	MTT	48 h	> 50 µM
CCN(CC)CCn1cccc1/C=N/NC(=O)Nc1cc2c(Nc3ccc(F)c(Cl)c3)ncnc2cc1OC	MTT	72 h	1.62 µM
Fc1ccc(-c2nc3ccccc3[nH]2)cc1	MTT	48 h	35.8 µM
COc1cccc2c1C(=O)c1c(O)c3c(c(O)c1C2=O)C[C@@](O)(C(=O)CO)C[C@@H]3O[C@H]1C[C@H](N)[C@H](O)[C@H](C)O1	neutral red	48 h	0.23 µg/mL
CC1=C(O)C(=O)C=C2C1=CC=C1[C@@]2(C)CC[C@@]2(C)[C@@H]3C[C@](C)(C(=O)OCCCCCCCCO)CC[C@]3(C)CC[C@]12C	MTT	48 h	3.3 µM
Cc1cc(=O)oc2ccc(-c3cc(-c4ccc(Cl)cc4)nc(N)n3)c(O)c12	MTT	72 h	18.1 µg/mL
O=Cc1ccc(CO)o1	WST-1	48 h	77.7 µM
COc1cc2ncnc(Nc3ccc(F)c(Cl)c3)c2cc1NC(=O)N/N=C/c1cccn1CCCN1CCCC1	MTT	72 h	0.06 µM
COC1=C2C[C@@H](C)C[C@H](OC)[C@H](O)[C@@H](C)/C=C(\C)[C@H](OC(N)=O)[C@@H](OC)/C=C\C=C(/C)C(=O)NC(=CC1=O)C2=O	MTT		0.041 µM
O=c1[nH]cc(F)c(=O)[nH]1	WST-1	48 h	21.4 µM
O=C(N/N=C/c1cccn1CCCN1CCCCC1)Nc1cc2c(Nc3ccc(F)c(Cl)c3)ncnc2cc1O[C@H]1CCOC1	MTT	72 h	0.52 µM
Cc1ccc2c(Br)cc(Br)c(O)c2n1	MTT	48 h	> 150 µM
Clc1ccc(-c2nc3ccccc3[nH]2)c(Cl)c1	MTT	48 h	37.5 µM
CC(C)(C)NC(=O)NNC(=O)c1ccc(Nc2nccc(-c3ccccn3)n2)cc1	MTT		> 40 µM
